High-throughput results (PubChem)
The entries come from a sample that favours hits as a whole.
Dynein cargo inh: dynein cargo transport inhibition; 3617.4 mouse cells, GR-EGFP nuclear translocation imaging; test concentration mostly 20 µM; stimulated with dexamethasone, 1 µM; hits give low values; z-score, hits read low; actives 0.47% (n = 220,000);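 active = plate z-score of nuclear minus cytoplasmic receptor signal below a set negative limit, without overly bright fluorescence or cell loss, cut at about -3.5 in these data, passing the limit was not always enough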;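 note: z-score of nuclear minus cytoplasmic ring GR-EGFP intensity difference per well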
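Buffer or medium – tet-free medium with charcoal-stripped serum · Signal – automated 10x imaging of fixed Hoechst-stained cells · Also added – dexamethasone agonist, 1.0 µM final, for 30 min · Incubation – induction 48 h, compound 1 h, agonist 30 min · Read-out – GR-EGFP nuclear translocation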
XBP1 UPR activ: adaptive UPR (XBP1) activation | AID 463104 | CHO-XBP1 luciferase reporter, IRE1-XBP1 UPR activation, luminescence; percent of tunicamycin response, DMSO as zero | activation, % at 20 µM | actives 0.33% (n = 330,000);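 active = versus positive control, 20 µM dose yields 30% or more activation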;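 note: 100% = tunicamycin at 10 µg/mL and 0% = DMSO only wells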
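Assay system: CHO-XBP1 luciferase reporter cells; Schedule: 6 h treatment, 37 °C; Detection: glow luminescence from Steady-Glo reagent; Benchmarks: high control tunicamycin 10 µg/mL final, low control DMSO vehicle only.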
T cruzi inh: blocks replication of Trypanosoma cruzi | T. cruzi beta-gal in NIH3T3, luminescence, 90 h | inhibition, % (test concentration not listed) | actives 1.4% (n = 300,000) | AID 1885;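 active = mean inhibition across valid replicates above about 55%, limit read from the data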;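 note: signal also drops with host cell toxicity which is not excluded here; 0% = plate median of DMSO wells and 100% = zero luminescence signal; higher percent means less beta-gal luminescence so fewer parasites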
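System – NIH/3T3 host cells with β-galactosidase reporter T. cruzi · Doses – single 50 nL compound addition per well in DMSO · Reagent – 5000 T. cruzi trypomastigotes/well · Medium – Low-serum DMEM with 2% FBS · Timing – ≥90 h infection period, 3 h prior cell attachment · Evaluation – parasite load inhibition, % · Technique – GalScreen luminescence, 60 min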
Lmaj promast: Leishmania major promastigote growth inhibition; actives 9% (n = 200,000); Leishmania major promastigotes, resazurin fluorescence viability; inhibition, % at 10 µM; AID 1063; in the data active = inhibition above about 50%;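 note: promastigotes grown with compound for 44 hours at 28 °C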
CHOP inhibitor: blocks CHOP induction under ER stress; CHO-K1 CHOP-promoter luciferase, tunicamycin-induced, 15-18 h; inhibition, % at 10 µM; actives 3.8% (n = 220,000); AID 2732;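 active = compounds that reduced the stress-induced luciferase reporter signal by more than about 70% of percent inhibition, limit read from the data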;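 note: 0% = tunicamycin plus vehicle and 100% = wells without tunicamycin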
CHOP UPR activ: apoptotic UPR (CHOP) activation. CHO-CHOP luciferase reporter, luminescence; percent of tunicamycin response over DMSO baseline. activation, % at 10 µM. actives 0.34% (n = 330,000). AID 449763;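 active = at 10 µM dose, activation of 40% or more, normalized to positive control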;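 note: 100% = tunicamycin at 10 µg/mL and 0% = DMSO alone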
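Evaluation: % reporter activation, DMSO baseline versus tunicamycin full activation; System: CHO-CHOP luciferase reporter cell line; Input: 500 cells/well; Incubation: 6 h compound treatment, 37 °C; Measured by: Steady-Glo luciferase luminescence; Dosing: one dose, 10 µM in 0.5% DMSO; Buffer or medium: F12 medium, 10% FBS; Benchmarks: positive tunicamycin 10 µg/mL, negative DMSO alone.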
* hit, by the source's call; u = inconclusive; x = no result given.

SMILES | Dynein cargo inh | XBP1 UPR activ | T cruzi inh | Lmaj promast | CHOP inhibitor | CHOP UPR activ
CN(C)CCOCCOc1ccccc1-c1ccccc1 | 0.012 | -2 | 0 | 81* | -9 | -1
c1ccc(-c2nc(NCc3cccnc3)c3ccccc3n2)cc1 | -0.069 | 1 | 37 | 80* | -6 | 0
Cc1cccc(/C=N/n2c(C)nc3ccccc3c2=O)c1 | x | 2 | u | x | x | 1
COc1ccc(C(=O)NNC(=S)NC(=O)/C=C/c2cccs2)cc1 | -0.41 | 3 | -15 | 15 | 34 | -1
COCCCNC(=O)CCSc1ccc(Cl)cc1 | 0.42 | 2 | -6 | -4 | 12 | 2
COc1ccccc1NC(=S)N(Cc1cccnc1)Cc1ccco1 | 1.2 | 0 | 30 | 17 | 8 | 1
CCOC(=O)c1cnc(SC)nc1Sc1cc(Cl)ccc1Cl | 0.7 | -4 | -12 | 9 | 22 | 0
O=C(N=C1SC2CS(=O)(=O)CC2N1CCc1ccc(F)cc1)C1CCCCC1 (stereo unspecified) | x | 2 | 10 | x | x | -3
CN(CC(=O)Nc1ncn[nH]1)S(=O)(=O)c1cc(Cl)ccc1Cl | x | -3 | -4 | x | x | 0
COc1ccc(S(=O)(=O)NC(Cc2ccccc2)C(=O)O)cc1 (stereo unspecified) | x | -1 | -7 | x | x | 1
CCN(CC)c1ccc(C=Nc2cccc(S(=O)(=O)N3CCOCC3)c2)c(O)c1 | x | -2 | x | x | x | 1
O=C(Nc1ccccc1)N1CC=C(c2ccc(F)cc2)CC1 | 1.1 | 1 | 23 | 85* | 22 | 10
CC(C)CCCCCCNC(=S)Nc1ccc(S(=O)(=O)N2CCOCC2)cc1 | -0.42 | 4 | 5 | 50 | 76* | -1
COc1ccc(NC(=O)c2ccc(Cl)c(S(=O)(=O)N3CCc4ccccc4C3)c2)cn1 | -0.9 | -1 | 28 | 33 | 17 | -2
CCCOc1ccc(NC(=O)C2CC(=O)N/C(=N/N=C(\C)CCc3ccc4c(c3)OCO4)S2)cc1 (stereo unspecified) | -0.29 | 0 | 7 | -5 | 78* | 4
CC(C)c1ccc(C(=O)NCCCN(C)C)cc1 | 2.4 | 0 | 60* | -4 | 41 | 2
Cn1c(=O)n(Cc2ccccc2F)c2ccccc21 | -0.82 | 1 | -8 | -1 | 27 | 0
CC[n+]1c(/C=C(\C)Nc2ccccc2)sc2ccccc21 | -0.069 | x | x | 99* | 32 | x
O=C(N/N=C/c1ccccc1)c1n[nH]c2c1CCCC2 | -0.58 | -6 | -6 | 16 | 28 | -1
CCOC(=O)c1c(NC(=S)N2CCN(C)CC2)sc(C)c1-c1ccccc1 | x | 3 | 61* | x | x | 0
O=C(N/N=C/c1ccc([N+](=O)[O-])s1)C(O)c1ccccc1 (stereo unspecified) | -0.65 | 0 | 77* | 100* | 49 | 1
CC(C)N=C(NS(=O)(=O)c1ccc(Br)cc1)c1ccc(Cl)cc1 | -2 | -6 | 0 | 2 | 10 | 0
C/C(=N\NC(=S)Nc1cccc(C)c1)c1ccccc1 | -0.11 | 0 | 35 | -4 | -16 | 5
O=C(c1ccco1)N1CCC(c2nc3c(nnn3Cc3ccc(F)cc3)c(=O)[nH]2)CC1 | x | 2 | -6 | x | x | 0
COc1cccc2c1C(=O)O/C2=C/c1ccc2c(c1)OCO2 | -3.3 | -10 | 1 | -14 | 85* | 1
SMILES | Dynein cargo inh | XBP1 UPR activ | T cruzi inh | Lmaj promast | CHOP inhibitor | CHOP UPR activ
CCOC(=O)C1=C(C)N(C)C(C)=C(C(=O)OCC)C1c1cccnc1 | 1.2 | -2 | 0 | 95* | 34 | 2
CC1CCc2ccccc2N1CC(=O)Nc1cccc(S(=O)(=O)N2CCCC2)c1 (stereo unspecified) | x | -3 | x | x | x | 0
O=C(Cc1ccccc1)Nc1nc(=O)c2ccccc2s1 | 2.3 | 0 | 0 | -1 | 20 | 2
CCn1cc(C(=O)O)c(=O)c2cc(F)c(N/N=C/c3ccccc3[N+](=O)[O-])cc21 | 0.89 | 10 | 34 | 78* | 78* | 0
Cn1c(CN2CCN(C(=O)c3ccccc3)CC2)nc2cc([N+](=O)[O-])ccc21 | 1.1 | -2 | 0 | 51* | 18 | -1
COc1ccc(NC(=O)Nc2nnc(-c3cccs3)s2)cc1 | -1.1 | 1 | 0 | x | 88* | 4
COc1ccc(NC(=S)N2CCCN(Cc3cccc(Cl)c3)C2)cc1 | -0.7 | -3 | 16 | 94* | -18 | 3
CCOc1ccc(S(=O)(=O)NCCC(=O)NCCOc2ccccc2OC)cc1 | x | -3 | -6 | x | x | -3
O=C(COc1cccc(F)c1)Nc1nc(-c2cccnc2)cs1 | x | 1 | x | x | x | -2
Cc1cc(/C=C(/C#N)c2cccc(Cl)c2)c(C)n1C | 0.018 | 1 | 14 | 1 | 48 | 0
Cc1cc(-c2n[nH]c(=S)n2/N=C/c2cccc([N+](=O)[O-])c2)n[nH]1 | -0.19 | 0 | -16 | 51* | 25 | 4
CCOC(=O)C1(Cc2ccccc2C(F)(F)F)CCN(CC2CC2)CC1 | 0.37 | 2 | 33 | 57* | 13 | -1
CCCCN(C)C(=O)C1CCN(Cc2ccc(OCc3ccccc3)cc2)CC1 | 0.017 | -3 | 29 | 61* | -2 | -1
CN1/C(=C\C(=O)c2ccccc2Cl)c2ccccc2CC1(C)C | -0.99 | -2 | 29 | 70* | 47 | 4
CC(C)OC(=O)c1cc(NC(=S)Nc2ccc([N+](=O)[O-])cc2)cc(C(=O)OC(C)C)c1 | x | 2 | 5 | 100* | 75* | 29
CNCc1cc(Br)c(OCC(=O)Nc2ccccc2OC)c(OC)c1 | -0.43 | -2 | 32 | 100* | 18 | 1
CN1CCN(c2ccc(NS(=O)(=O)c3ccc(Cl)cc3)cn2)CC1 | -0.37 | -3 | u | 9 | 3 | 0
Cc1ccc(OCCCCN2CCC(C)CC2)c(Br)c1 | 2.2 | -3 | 18 | 100* | 15 | -1
